Laboratory results from ChEMBL document CHEMBL4265871, “Novel alkylated azoles as potent antifungals” (Eur J Med Chem, 2017).
≈ marks a conversion by molar mass, not a printed value. Calls of active or inactive are those of the source. No cut-off for these calls is given here.

Columns and labels:
Candida albicans [1] = experiment: Antifungal activity against Candida albicans ATCC 10231 incubated for 48 hrs by modified CLSI M27-A3 protocol based method; assay type: functional; details: ATCC 10231, 48 h, read-out: MIC100
Outline: (§1)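 For C. albicans ATCC 10231, C. krusei ATCC 6258 and C. parapsilosis ATCC 22019, MIC-0 was read, meaning complete growth inhibition. For azole controls, MIC-2 (50% growth inhibition) was reported instead. Caspofungin and voriconazole were tested here; other controls came from earlier work.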

Candida albicans [2] = experiment: Antifungal activity against Candida albicans ATCC 64124 incubated for 48 hrs by modified CLSI M27-A3 protocol based method; assay type: functional; details: ATCC 64124, 48 h
Candida albicans [3] = experiment: Antifungal activity against ITC and FLC-susceptible Candida albicans ATCC MYA-2876 incubated for 48 hrs by modified CLSI M27-A3 protocol based method; assay type: functional; details: ATCC MYA-2876, 48 h
Outline: (§2)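 Because these Candida strains show trailing growth, MIC-2 was read, meaning 50% growth inhibition. Caspofungin and voriconazole were tested here; other controls came from earlier work.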

Candida albicans [4] = experiment: Antifungal activity against ITC and FLC-resistant Candida albicans ATCC MYA-90819 incubated for 48 hrs by modified CLSI M27-A3 protocol based method; assay type: functional; details: ATCC MYA-90819, 48 h
Candida albicans [5] = experiment: Antifungal activity against ITC and FLC-susceptible Candida albicans ATCC MYA-2310 incubated for 48 hrs by modified CLSI M27-A3 protocol based method; assay type: functional; details: ATCC MYA-2310, 48 h
Candida albicans [6] = experiment: Antifungal activity against ITC and FLC-resistant Candida albicans ATCC 1237 incubated for 48 hrs by modified CLSI M27-A3 protocol based method; assay type: functional; details: ATCC 1237, 48 h; outline: as §2
Candida albicans [7] = experiment: Antifungal activity against ITC and FLC-resistant Candida albicans ATCC MYA-1003 incubated for 48 hrs by modified CLSI M27-A3 protocol based method; assay type: functional; details: ATCC MYA-1003, 48 h; outline: as §2
Nakaseomyces glabratus = experiment: Antifungal activity against Candida glabrata ATCC 2001 incubated for 48 hrs by modified CLSI M27-A3 protocol based method; assay type: functional; details: ATCC 2001, 48 h
Pichia kudriavzevii = experiment: Antifungal activity against Candida krusei ATCC 6258 incubated for 48 hrs by modified CLSI M27-A3 protocol based method; assay type: functional; details: ATCC 6258, 48 h; for MIC: read-out: MIC100; outline: as §1
Candida parapsilosis = experiment: Antifungal activity against Candida parapsilosis ATCC 22019 incubated for 48 hrs by modified CLSI M27-A3 protocol based method; assay type: functional; details: Lodderomyces parapsilosis, ATCC 22019, 48 h; for MIC: read-out: MIC100; outline: as §1
Aspergillus flavus = experiment: Antifungal activity against Aspergillus flavus ATCC MYA-3631 incubated for 48 hrs by CLSI M38-A2 protocol based method; assay type: functional; details: ATCC MYA-3631, 48 h, read-out: MIC100
Aspergillus nidulans = experiment: Antifungal activity against Aspergillus nidulans ATCC 38163 incubated for 48 hrs by CLSI M38-A2 protocol based method; assay type: functional; details: ATCC 38163, 48 h; for MIC: read-out: MIC100
Aspergillus terreus = experiment: Antifungal activity against Aspergillus terreus ATCC MYA-3633 incubated for 48 hrs by CLSI M38-A2 protocol based method; assay type: functional; details: ATCC MYA-3633, 48 h; for MIC: read-out: MIC100
Candida albicans [8] = experiment: Induction of membrane permeabilization in Candida albicans ATCC 10231 at 1 to 4 times MIC incubated for 1 hr by propidium iodide staining based fluorescence microscopy; assay type: functional, organism-based
Outline: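 C. albicans ATCC 10231 treated at 1× and 4× MIC and stained with propidium iodide, a membrane-impermeant dye, to detect membrane damage. Untreated cells, FLC (7.8 µg/mL) and KANB (C14) (7.8 µg/mL) serve as comparators.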

Candida albicans [9] = experiment: Antifungal activity against Candida albicans ATCC 10231 at 0.5 to 4 times MIC incubated for 3 to 24 hrs by time kill assay

Row | Structure (SMILES) | MIC (Candida albicans [1]) [µM] | MIC50 (Candida albicans [2]) [µM] | MIC50 (Candida albicans [3]) [µM] | MIC50 (Candida albicans [4]) [µM] | MIC50 (Candida albicans [5]) [µM] | MIC50 (Candida albicans [6]) [µM] | MIC50 (Candida albicans [7]) [µM] | MIC50 (Nakaseomyces glabratus) [µM] | MIC (Pichia kudriavzevii) [µM] | MIC (Candida parapsilosis) [µM] | MIC (Aspergillus flavus) [µM] | MIC (Aspergillus nidulans) [µM] | MIC (Aspergillus terreus) [µM] | other results
1 | CC(O)(Cn1cncn1)c1ccc(F)cc1F (centres undefined) | > 131 | > 131 | > 131 | > 131 | > 131 | > 131 | 65.2 (≈ 15.6 µg/mL) | > 131 | > 131 | 16.3 (≈ 3.9 µg/mL) | > 131 | 131 (≈ 31.3 µg/mL) | > 131 | –
2 | CCCCCCCCCCC(O)(Cn1cncn1)c1ccc(F)cc1F (centres undefined) | 21.3 (≈ 7.78 µg/mL) | 42.7 (≈ 15.6 µg/mL) | 21.3 (≈ 7.78 µg/mL) | 85.6 (≈ 31.3 µg/mL) | 21.3 (≈ 7.78 µg/mL) | > 85.6 | > 85.6 | 21.3 (≈ 7.78 µg/mL) | 0.66 (≈ 0.241 µg/mL) | 0.33 (≈ 0.121 µg/mL) | > 85.6 | 0.66 (≈ 0.241 µg/mL) | 10.7 (≈ 3.91 µg/mL) | Activity (Candida albicans [8]): inactive
3 | C[C@@H](c1ncncc1F)[C@](O)(Cn1cncn1)c1ccc(F)cc1F [VORICONAZOLE] | – | 11.2 (≈ 3.91 µg/mL) | 5.6 (≈ 1.96 µg/mL) | 5.6 (≈ 1.96 µg/mL) | 2.8 (≈ 0.978 µg/mL) | 22.3 (≈ 7.79 µg/mL) | 5.6 (≈ 1.96 µg/mL) | 0.17 (≈ 0.0594 µg/mL) | – | – | – | – | – | MIC50 (Pichia kudriavzevii): 0.34 µM (≈ 0.119 µg/mL); MIC50 (Candida parapsilosis): < 0.06 µM; MIC50 (Aspergillus nidulans): 0.06 µM (≈ 0.021 µg/mL); MIC50 (Aspergillus terreus): 0.34 µM (≈ 0.119 µg/mL); Activity (Candida albicans [9]): Dose-dependent effect
4 | CC[C@H](C)C[C@H](C)CCCCCCCCC(=O)N[C@H]1C[C@@H](O)[C@@H](NCCN)NC(=O)[C@@H]2[C@@H](O)CCN2C(=O)[C@H]([C@H](O)CCN)NC(=O)[C@H]([C@H](O)[C@@H](O)c2ccc(O)cc2)NC(=O)[C@@H]2C[C@@H](O)CN2C(=O)[C@H]([C@@H](C)O)NC1=O [CASPOFUNGIN] | 0.8 (≈ 0.875 µg/mL) | – | – | – | – | – | – | – | 0.4 (≈ 0.437 µg/mL) | 1.6 (≈ 1.75 µg/mL) | > 25.8 | > 26 | > 25.8 | MIC (Candida albicans [2]): 0.2 µM (≈ 0.219 µg/mL); MIC (Candida albicans [3]; read-out: MIC100): 0.05 µM (≈ 0.0547 µg/mL); MIC (Candida albicans [4]): 0.1 µM (≈ 0.109 µg/mL); MIC (Candida albicans [5]; read-out: MIC100): 0.1 µM (≈ 0.109 µg/mL); MIC (Candida albicans [6]; read-out: MIC100): 0.2 µM (≈ 0.219 µg/mL); MIC (Candida albicans [7]; read-out: MIC100): 0.4 µM (≈ 0.437 µg/mL); MIC (Nakaseomyces glabratus): 0.05 µM (≈ 0.0547 µg/mL)
5 | CCCCCCC(O)(Cn1cncn1)c1cccc(Cl)c1 (centres undefined) | > 102 | 102 (≈ 31.3 µg/mL) | > 102 | 25.3 (≈ 7.79 µg/mL) | 25.3 (≈ 7.79 µg/mL) | 25.3 (≈ 7.79 µg/mL) | > 102 | > 102 | > 102 | > 102 | > 102 | 12.7 (≈ 3.91 µg/mL) | > 102 | –
6 | CC(O)(Cn1cncn1)c1ccc(Cl)cc1Cl (centres undefined) | > 115 | > 115 | 28.7 (≈ 7.81 µg/mL) | 7.2 (≈ 1.96 µg/mL) | > 115 | > 115 | > 115 | 14.3 (≈ 3.89 µg/mL) | 14.3 (≈ 3.89 µg/mL) | 0.88 (≈ 0.239 µg/mL) | > 115 | 7.2 (≈ 1.96 µg/mL) | > 115 | –
7 | CCCCCCC(O)(Cn1cncn1)c1cccc(F)c1 (centres undefined) | > 107 | > 107 | 6.7 (≈ 1.95 µg/mL) | 6.7 (≈ 1.95 µg/mL) | 6.7 (≈ 1.95 µg/mL) | 3.3 (≈ 0.962 µg/mL) | 107 (≈ 31.3 µg/mL) | 26.8 (≈ 7.81 µg/mL) | 13.4 (≈ 3.9 µg/mL) | 6.7 (≈ 1.95 µg/mL) | > 107 | 13.4 (≈ 3.9 µg/mL) | 107 (≈ 31.3 µg/mL) | –
8 | CCCCCC(O)(Cn1cncn1)c1cccc(F)c1 (centres undefined) | > 113 | > 113 | 14.1 (≈ 3.91 µg/mL) | 14.1 (≈ 3.91 µg/mL) | 14.1 (≈ 3.91 µg/mL) | 14.1 (≈ 3.91 µg/mL) | > 113 | 28.1 (≈ 7.79 µg/mL) | 14.1 (≈ 3.91 µg/mL) | 14.1 (≈ 3.91 µg/mL) | ≥ 113 | 0.87 (≈ 0.241 µg/mL) | 14.1 (≈ 3.91 µg/mL) | –
